Results published in PMC7346850 (ACS infectious diseases, 2020).
“Also recorded” adds a separate entry of the source.

Key:
HepG2 cells = assay: Cytotoxicity against HepG2; type: cell-based; conditions: Homo sapiens, HepG2, read-out: EC50 HepG2 cells
[1] = tested on: chloroquine-resistant P. falciparum Dd2 cells; assay: Antiplasmodial dose-response, cell-based SYBR Green I assay, Dd2; design: species or system Plasmodium falciparum
Outline: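 Chloroquine-resistant P. falciparum Dd2 cultures were tested in dose–response with a cell-based SYBR Green I growth assay to obtain EC50. Each reported value comes from three independent experiments.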

With `COC(=O)[C@@H]1[C@H]2C[C@H]3c4[nH]c5ccccc5c4CCN3C[C@@H]2CC[C@@H]1O` [Y, yohimbine] the EC50 (HepG2 cells) was over 100 µM, the “antiplasmodial activity (in words)” value ([1]; P. falciparum Dd2 cells) was “no antiplasmodial activities; also recorded: no antiplasmodial activity” and the EC50 ([1]; Plasmodium falciparum, DD2, read-out: EC50 Dd2 cells) was 76.7 ± 0.74 µM.
